Results taken from PMC2765518 (Journal of medicinal chemistry, 2009).

Tests used:
[1] = cited from earlier work
c-Myc (353–437) monomer = c-Myc (353–437) monomer (Homo sapiens, UniProt P01106); assay: Fluorescence polarization competition against 1 for c-Myc binding
How it was run: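 Fluorescence polarization of an intrinsically fluorescent parent Myc-Max disruptor used as probe; polarization rises when the probe binds the c-Myc (353–437) monomer. Test compound was titrated to displace the probe, and the data fitted to a competition constant (Kcomp). Affinity is Kcomp multiplied by the probe–c-Myc(353–437) dissociation constant. Run in triplicate.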

c-Myc-Max(S) heterodimer = c-Myc-Max(S) heterodimer (Homo sapiens, UniProt P01106); assay: Circular dichroism assay of c-Myc-Max dimer disruption; format: biochemical
c-Myc-Max(S) heterodimer, sequence (P01106 368-452, one chain of several): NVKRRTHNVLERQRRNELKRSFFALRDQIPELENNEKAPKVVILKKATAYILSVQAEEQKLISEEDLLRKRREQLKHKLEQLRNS
How it was run: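 Circular dichroism of an equimolar c-Myc/Max(S) mixture, each at 1.5 µM, with helical content from ellipticity at 222 nm. Dimer disruption lowers helicity. Test compound was titrated and the data fitted to a competition constant (Kcomp). Kcomp multiplied by the independently determined c-Myc-Max dissociation constant gives the affinity for the c-Myc monomer, assuming monomer-only binding. Run in triplicate.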

HL60 cells = assay: HL60 cell growth inhibition; format: cell-based; conditions: for Inhibition in HL60 cells: higher levels of c-Myc
How it was run: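 Test compound added to HL60 cells across a dose range, and growth followed over several days. IC50 taken from the dose-response profile on day 5 after compound addition. For the selectivity comparison, TGR1 normal rat fibroblasts and TGR1 knockout cells over-expressing HMGA1b (KO+HMG) were tested alongside.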

[2] = system: TGR1 knockout cells with over-expressed HMGA1b (KO+HMG); assay: Growth inhibition of TGR1 knockout cells with over-expressed HMGA1b; format: cell-based, rat; conditions: cells lacking c-Myc; compared with HL60 and TGR1

c-Myc (353–437) monomer, sequence (P01106 368-452): as the sequence (P01106 368-452, one chain of several) above

SMILES	Metabolism and clearance [1]	Kd (c-Myc (353–437) monomer) [µM]	Kd (c-Myc-Max(S) heterodimer) [µM]	Inhibition in HL60 cells (HL60 cells)	Selectivity for HL60 cells (HL60 cells; HL60 versus TGR1 and KO+HMG cells)	Effect on growth of KO+HMG cells [2]	IC50 (HL60 cells; Homo sapiens, HL-60, 120 h, read-out: IC50 on HL60 cell growth) [µM]
CCc1ccc(/C=C2\SC(=S)NC2=O)cc1 [compound 1, [Z,E]-5-[4-ethylbenzylidine]-2-thioxothiazolidin-4-one]	extensive metabolism and rapid clearance	–	–	–	–	–	–
O=C(CCN1C(=O)c2ccccc2C1=O)N1CCCCC1 [compound 2]	–	2.5	10	–	–	–	–
CCc1ccc(N2CC(C(=O)OC)CC2=O)cc1 (stereo not drawn) [compound 3]	–	40	25	–	–	–	–
CC(C)c1ccc(OCC(=O)Nc2nc3ccccc3s2)cc1 [compound 4]	–	18	19	–	–	–	–
CCc1ccc(OCC(=O)Nc2ccc(C)cc2Br)cc1 [compound 5]	–	70	45	very good inhibition	more selective for HL60s than 6	least effect	–
Cc1ccc(C)c(OCN2Cc3ccccc3C2C=O)c1 (stereo not drawn) [compound 6]	–	–	–	very good inhibition	–	least effect	16.7
